According to ChEMBL document CHEMBL2062373, “Discovery of pyrroloaminopyrazoles as novel PAK inhibitors” (J Med Chem, 2012):

Legend:
Mus musculus [1] = test: Free dug level in mouse xenografted with human M24 cells at 7.5 mg/kg, po BID for 15 days; type: ADME, organism-based; parameters: dose 7.5 mg/kg, route oral; conditions: in vivo, 360 h
Outline: (§1)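 The read-out is free drug exposure, reported as unbound average concentration (free Cave) in nM. It was obtained from mice dosed orally at the stated regimen, sid or bid, during the xenograft efficacy study.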

[2] = Octanol/buffer partition coefficient, log D of the compound at pH 7.4; type: physicochemical
[3] = target: T1, Glycogen synthase kinase-3 beta (Homo sapiens, UniProt P49841); test: Inhibition of GSK3beta at 1000 nM
Target sequence in this assay (P49841 whole entry, looked up): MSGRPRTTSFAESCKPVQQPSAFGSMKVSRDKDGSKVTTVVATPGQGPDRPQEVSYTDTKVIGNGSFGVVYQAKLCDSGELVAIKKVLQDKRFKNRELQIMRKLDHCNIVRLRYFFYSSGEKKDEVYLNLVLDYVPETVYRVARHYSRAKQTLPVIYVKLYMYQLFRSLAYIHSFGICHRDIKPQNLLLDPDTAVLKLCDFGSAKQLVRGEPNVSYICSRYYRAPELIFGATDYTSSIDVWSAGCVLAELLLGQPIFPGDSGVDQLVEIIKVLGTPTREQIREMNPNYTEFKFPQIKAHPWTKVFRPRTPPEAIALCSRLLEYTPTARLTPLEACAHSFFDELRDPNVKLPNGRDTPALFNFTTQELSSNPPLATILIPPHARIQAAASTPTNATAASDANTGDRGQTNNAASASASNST

[4] = Half life in dog; type: ADME, organism-based, Canis lupus familiaris; conditions: in vivo
Homo sapiens [5] = species on record: Homo sapiens; test: Inhibition of RSK at 1000 nM
[6] = target: T2, Mitogen-activated protein kinase 1 (Homo sapiens, UniProt P28482); test: Inhibition of Erk2
[7] = Clearance in dog; type: ADME, organism-based, Canis lupus familiaris; conditions: in vivo
[8] = target: T2, Mitogen-activated protein kinase 1; test: Inhibition of Erk2 at 1000 nM
[9] = target: Mitogen-activated protein kinase 3 (Homo sapiens) (UniProt P27361); test: Inhibition of ERK1; conditions: concentration not given here
[10] = target: T3, Serine/threonine-protein kinase D3 (Homo sapiens) (UniProt O94806); test: Inhibition of PKD3; conditions: concentration not given here
T3 sequence (whole entry): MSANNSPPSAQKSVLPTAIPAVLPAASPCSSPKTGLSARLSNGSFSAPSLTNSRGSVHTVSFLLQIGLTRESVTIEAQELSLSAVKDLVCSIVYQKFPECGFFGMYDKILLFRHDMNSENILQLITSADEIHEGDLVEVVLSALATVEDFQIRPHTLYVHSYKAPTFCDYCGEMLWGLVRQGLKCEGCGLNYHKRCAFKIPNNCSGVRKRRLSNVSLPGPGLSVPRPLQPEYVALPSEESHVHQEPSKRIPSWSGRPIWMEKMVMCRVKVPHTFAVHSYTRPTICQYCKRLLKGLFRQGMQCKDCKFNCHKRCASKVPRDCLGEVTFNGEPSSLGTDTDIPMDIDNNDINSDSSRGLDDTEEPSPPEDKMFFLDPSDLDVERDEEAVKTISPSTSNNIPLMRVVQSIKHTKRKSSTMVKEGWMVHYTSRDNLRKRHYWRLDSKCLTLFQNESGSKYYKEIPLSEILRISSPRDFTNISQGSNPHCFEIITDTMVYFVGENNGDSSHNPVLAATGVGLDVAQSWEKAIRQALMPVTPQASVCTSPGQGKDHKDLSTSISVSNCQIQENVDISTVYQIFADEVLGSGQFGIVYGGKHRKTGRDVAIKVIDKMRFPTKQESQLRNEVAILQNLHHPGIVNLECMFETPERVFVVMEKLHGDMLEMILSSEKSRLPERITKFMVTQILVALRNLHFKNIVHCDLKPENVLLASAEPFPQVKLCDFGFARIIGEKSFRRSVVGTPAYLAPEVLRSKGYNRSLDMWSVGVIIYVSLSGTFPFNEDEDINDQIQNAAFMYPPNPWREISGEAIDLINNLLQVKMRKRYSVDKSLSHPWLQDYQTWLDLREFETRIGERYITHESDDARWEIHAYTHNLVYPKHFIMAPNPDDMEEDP

[11] = target: AMP-activated protein kinase, AMPK (Homo sapiens) (UniProt P54646+O43741+P54619+Q9UGJ0+Q9Y478+Q13131+Q9UGI9); test: Inhibition of AMPK at 1000 nM; type: protein-complex assay
[12] = Antitumor activity against human M24 cells xenografted in mouse assessed as tumor growth inhibition at 3.75 mg/kg, po BID for 15 days; type: functional; conditions: M24, 360 h, read-out: TGI
[13] = target: Serine/threonine-protein kinase MARK1 (Homo sapiens, UniProt Q9P0L2); test: Inhibition of MARK1
HCT-116 [14] = test: Antitumor activity against human HCT116 cells xenografted in mouse assessed as tumor growth inhibition at 12.5 mg/kg, po BID for 15 days; type: functional; conditions: HCT-116, 360 h, read-out: TGI
Outline: (§2)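 HCT-116 colon carcinoma xenografts in mice. Compound given orally twice daily. Efficacy expressed as percent tumour growth inhibition (TGI).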

[15] = Half life in rat at 5 mg/kg, iv and 10 mg/kg, po; type: ADME, organism-based; conditions: in vivo
Homo sapiens [16] = species on record: Homo sapiens; test: Inhibition of PCTAIRE; conditions: concentration not given here
[17] = target: Cyclin-dependent kinase 2 (Homo sapiens, UniProt P24941)
[18] = target: T1, Glycogen synthase kinase-3 beta
Target sequence in this assay (P49841 whole entry): as the sequence (P49841 whole entry, looked up) above

[19] = Antitumor activity against human M24 cells xenografted in mouse assessed as tumor growth inhibition at 15 mg/kg, po BID for 15 days; type: functional; conditions: M24, 360 h, read-out: TGI
[20] = Oral bioavailability in dog; type: ADME, organism-based, Canis lupus familiaris; conditions: in vivo
[21] = Oral bioavailability in rat at 10 mg/kg; type: ADME, organism-based; conditions: in vivo
HCT-116 [22] = test: Antitumor activity against human HCT116 cells xenografted in mouse assessed as tumor growth inhibition at 20 mg/kg, po BID for 15 days; type: functional; conditions: HCT-116, 360 h, read-out: TGI; outline: as §2
[23] = Volume of distribution at steady state in rat at 5 mg/kg, iv and 10 mg/kg, po; type: ADME, organism-based; conditions: in vivo, read-out: Vdss
Homo sapiens [24] = species on record: Homo sapiens; test: Inhibition of PKA at 1000 nM
Mus musculus [25] = test: Free dug level in mouse xenografted with human M24 cells at 3.75 mg/kg, po BID for 15 days; type: ADME, organism-based; parameters: dose 3.75 mg/kg, route oral; conditions: in vivo, 360 h
[26] = Antitumor activity against human M24 cells xenografted in mouse assessed as tumor growth inhibition at 7.5 mg/kg, po BID for 15 days; type: functional; conditions: M24, 360 h, read-out: TGI
[27] = target: Serine/threonine-protein kinase PAK 4 (Homo sapiens, UniProt O96013); test: Inhibition of PAK4-mediated GEF-H1 phosphorylation at Ser810 by cell based assay; conditions: read-out: EC50
Mus musculus [28] = test: Free dug level in mouse xenografted with human M24 cells at 15 mg/kg, po BID for 15 days; type: ADME, organism-based; parameters: dose 15 mg/kg, route oral; conditions: in vivo, 360 h; outline: as §1
[29] = Clearance in rat at 5 mg/kg, iv and 10 mg/kg, po; type: ADME, organism-based; conditions: in vivo
[30] = Metabolic stability in human liver microsomes assessed as extraction ratio; type: ADME, Microsome; conditions: read-out: ERH
[31] = Efflux ratio of permeability from basolateral to apical side over apical to basolateral side in human Caco2 cells; type: ADME, cell-based; conditions: Caco-2

T2 sequence (P28482 whole entry): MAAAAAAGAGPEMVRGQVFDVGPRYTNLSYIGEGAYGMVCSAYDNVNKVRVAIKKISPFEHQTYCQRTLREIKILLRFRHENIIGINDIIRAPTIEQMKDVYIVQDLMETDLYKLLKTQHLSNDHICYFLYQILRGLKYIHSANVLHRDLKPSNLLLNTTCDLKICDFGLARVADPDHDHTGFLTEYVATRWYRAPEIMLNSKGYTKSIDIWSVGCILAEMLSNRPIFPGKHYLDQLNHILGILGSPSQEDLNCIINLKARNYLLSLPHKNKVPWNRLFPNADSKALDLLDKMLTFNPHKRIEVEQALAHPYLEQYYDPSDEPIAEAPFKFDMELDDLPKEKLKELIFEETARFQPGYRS
Sequence of Mitogen-activated protein kinase 3 (Homo sapiens) (P27361 whole entry): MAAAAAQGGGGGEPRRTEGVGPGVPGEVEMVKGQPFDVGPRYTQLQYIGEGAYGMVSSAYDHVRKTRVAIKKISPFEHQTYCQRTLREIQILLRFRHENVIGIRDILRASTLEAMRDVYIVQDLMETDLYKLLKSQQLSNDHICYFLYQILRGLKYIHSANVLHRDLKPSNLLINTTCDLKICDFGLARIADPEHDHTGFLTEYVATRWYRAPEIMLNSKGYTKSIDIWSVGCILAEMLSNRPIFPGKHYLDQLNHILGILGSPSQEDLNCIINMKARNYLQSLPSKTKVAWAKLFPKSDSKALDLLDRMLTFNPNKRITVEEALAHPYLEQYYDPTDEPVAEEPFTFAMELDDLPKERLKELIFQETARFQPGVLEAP
Sequence of Serine/threonine-protein kinase PAK 4 (O96013 whole entry): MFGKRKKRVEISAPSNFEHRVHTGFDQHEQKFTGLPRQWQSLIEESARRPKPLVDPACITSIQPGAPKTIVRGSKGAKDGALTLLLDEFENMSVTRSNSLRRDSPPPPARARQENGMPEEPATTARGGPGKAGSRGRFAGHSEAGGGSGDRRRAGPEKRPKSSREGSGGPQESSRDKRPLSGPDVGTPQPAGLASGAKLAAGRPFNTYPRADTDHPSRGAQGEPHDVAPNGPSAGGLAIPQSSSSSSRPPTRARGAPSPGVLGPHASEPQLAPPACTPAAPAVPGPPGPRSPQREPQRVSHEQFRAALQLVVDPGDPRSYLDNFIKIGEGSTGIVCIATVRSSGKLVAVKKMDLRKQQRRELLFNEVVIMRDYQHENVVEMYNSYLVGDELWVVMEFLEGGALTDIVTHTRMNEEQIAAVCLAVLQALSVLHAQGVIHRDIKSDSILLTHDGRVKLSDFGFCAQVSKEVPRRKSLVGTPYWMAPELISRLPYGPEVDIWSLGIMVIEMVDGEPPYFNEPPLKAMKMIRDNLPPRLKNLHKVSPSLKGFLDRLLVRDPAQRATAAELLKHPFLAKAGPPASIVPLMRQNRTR
Sequence of Serine/threonine-protein kinase MARK1 (Q9P0L2 whole entry): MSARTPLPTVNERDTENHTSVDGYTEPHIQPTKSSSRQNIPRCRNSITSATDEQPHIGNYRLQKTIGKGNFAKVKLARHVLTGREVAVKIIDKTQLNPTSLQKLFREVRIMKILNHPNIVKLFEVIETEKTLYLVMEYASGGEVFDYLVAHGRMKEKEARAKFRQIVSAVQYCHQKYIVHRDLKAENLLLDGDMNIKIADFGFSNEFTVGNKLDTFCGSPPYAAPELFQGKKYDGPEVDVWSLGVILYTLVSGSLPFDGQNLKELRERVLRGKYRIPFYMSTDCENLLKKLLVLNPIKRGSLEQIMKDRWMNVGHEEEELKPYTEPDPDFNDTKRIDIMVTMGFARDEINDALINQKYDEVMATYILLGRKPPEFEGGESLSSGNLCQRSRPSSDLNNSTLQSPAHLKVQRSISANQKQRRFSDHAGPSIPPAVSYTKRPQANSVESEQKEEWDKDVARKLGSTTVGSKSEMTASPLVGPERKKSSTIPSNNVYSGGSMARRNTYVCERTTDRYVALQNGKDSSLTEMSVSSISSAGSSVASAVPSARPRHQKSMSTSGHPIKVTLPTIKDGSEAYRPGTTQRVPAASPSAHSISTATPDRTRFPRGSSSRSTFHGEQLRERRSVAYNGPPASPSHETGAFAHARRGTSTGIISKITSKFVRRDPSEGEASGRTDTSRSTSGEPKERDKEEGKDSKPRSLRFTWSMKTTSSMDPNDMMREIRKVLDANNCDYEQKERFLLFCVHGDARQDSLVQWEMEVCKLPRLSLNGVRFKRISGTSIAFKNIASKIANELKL

Drug uptake(free) (Mus musculus [1]): 28.3 nM
logD [2]: 2.52
inhibition [3]: > 70%
half-life [4]: 2.2 h
inhibition (Homo sapiens [5]): > 70%
IC50 [6]: 170 nM
clearance [7]: 12 mL/min/kg
inhibition [8]: > 70%
inhibition [9]: > 40%
inhibition [10]: > 40%
inhibition [11]: > 70%
IC50 [13]: 115 nM
half-life [15]: 0.8 h
inhibition (Homo sapiens [16]): > 40%
IC50 [17]: 450 nM
IC50 [18]: 227 nM
bioavailability [20]: 20%
bioavailability [21]: 15%
Vd [23]: 2.8 L/kg
inhibition (Homo sapiens [24]): > 70%
Drug uptake(free) (Mus musculus [25]): 5.3 nM
EC50 [27]: 4 nM
Drug uptake(free) (Mus musculus [28]): 50.5 nM
clearance [29]: 52 mL/min/kg
hepatic extraction ratio [30]: 0.44
efflux ratio [31]: 9.9
SMILES: CN(C)C[C@@H](OC(=O)N1Cc2c(NC(=O)C(C)(C)C)n[nH]c2C1(C)C)c1ccccc1
inhibition in vivo at 3.75 mg/kg [12]: 41%
inhibition in vivo at 12.5 mg/kg (HCT-116 [14]): 37%
inhibition in vivo at 15 mg/kg [19]: 68%
inhibition in vivo at 20 mg/kg (HCT-116 [22]): 52%
inhibition in vivo at 7.5 mg/kg [26]: 61%
